GPR7 antag – blocks human GPR7 receptor signaling | P48145 | GPR7-expressing cells, fluorescence antagonist assay | inhibition, % at 4.4 µM | 290,000 tested, 1.1% active | AID 1861; in the data active means inhibition above about 16%, passing the limit was not always enough;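 further: cells stimulated with the agonist NPW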
Target sequence (P48145 whole entry, looked up): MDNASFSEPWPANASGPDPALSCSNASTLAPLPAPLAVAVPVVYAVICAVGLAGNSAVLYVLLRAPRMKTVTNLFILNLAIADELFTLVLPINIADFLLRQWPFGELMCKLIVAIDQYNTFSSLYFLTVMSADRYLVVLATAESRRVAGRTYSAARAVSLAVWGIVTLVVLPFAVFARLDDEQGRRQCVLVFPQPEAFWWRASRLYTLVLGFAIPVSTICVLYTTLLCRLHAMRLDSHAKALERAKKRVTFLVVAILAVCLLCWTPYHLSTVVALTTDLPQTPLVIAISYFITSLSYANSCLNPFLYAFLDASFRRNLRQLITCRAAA
OX1R antag-1 – antagonists of human orexin 1 receptor; O43613; CHO/OX1R cells, Fluo-8 calcium fluorescence, orexin A; inhibition, % at 5 µM; 330,000 tested, 0.43% active;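 active means inhibition above its plate's threshold, mean inhibition of all tested compounds on the plate plus 3 SD, cut at about 37% in these data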
CHO parental Ca – signal in parental CHO cells, OX1R antagonist counter-screen. parental CHO-K1, ATP-induced calcium, Fluo-8 fluorescence. inhibition, % at 5.6 µM. AID 463079. 330,000 tested, 0.63% active;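 active means inhibition above that plate's mean sample inhibition plus 3 SD, cut at about 26% in these data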
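Test system: parental CHO cells; detection: calcium-sensitive Fluo-8 fluorescence; evaluation: percent inhibition of calcium signal; also added: ATP as calcium-mobilizing challenge; repeats: one well per compound; control set: ATP-challenged DMSO wells low, unchallenged DMSO wells high; compound: single nominal dose of 5.6 µM per compound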
OX1R antag-2 – blocks the human orexin 1 receptor | O43613 | OX1R-expressing cells, FRET antagonist read-out | inhibition, % at 6.6 µM | 330,000 tested, 1.8% active; in the data active means inhibition mostly above about 38%, no sharp cut-off; inactive means mostly below about 40%
GalR3 antag – antagonists of human GalR3. HEK293 GalR3-CNG cAMP membrane potential fluorescence; galR3 body fused to GalR1 C-terminus. inhibition, % at 3 µM. O60755. 360,000 tested, 0.44% active;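 active means inhibition above the screen-wide average plus 3 SD, cut at about 13% in these data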;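 further: forskolin and galanin both at EC90 stimulate the cells; cAMP rise reported by CNG channel membrane potential dye signal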
Hits are given with their value; 0 = inactive; - = no result given. An excerpt weighted towards active compounds, which were near 3.1% of everything screened.

SMILES | GPR7 antag | OX1R antag-1 | CHO parental Ca | OX1R antag-2 | GalR3 antag
CCOC(=O)N1CCN(C(=O)C[C@H]2C[C@@]3(C(=O)OC)C(=C[C@H](C(C)(C)C)O[C@@H]3C)N(Cc3ccccc3)C2=O)CC1 | - | - | - | - | 0
CCN(CC(=O)Nc1ccccc1-c1ccccc1)Cc1nc2ccccc2c(=O)[nH]1 | 0 | 0 | 0 | 66.5 | 0
CCN1C(=C2C(=O)c3ccccc3C2=O)C=Cc2ccccc21 | 0 | 0 | 0 | 62 | 0
O=C(c1ccc2c(c1)OCO2)N1CCC(Cc2ccccc2)CC1 | 18.8 | 0 | 0 | 0 | 0
COC(=O)CC1C(=O)NCCN1C(=O)c1ccc([N+](=O)[O-])cc1 (stereo not given) | 0 | 0 | 0 | 0 | 0
Nc1ccc(C(=O)OCc2nc3cc4ccccc4cc3[nH]2)cc1 | 0 | 0 | 0 | 0 | 0
O=C(CSc1nnc(CNC(=O)c2ccc(F)cc2)o1)NCCc1ccccc1 | 0 | 0 | 0 | 0 | 0
O=C(C=Cc1ccccc1)CC(c1ccccc1)N1CCOCC1 (stereo not given) | - | - | - | - | 0
Cc1ccc(C)c(C(=O)N(Cc2nc(-c3ccc(Cl)cc3)no2)C(C)C)c1 | 0 | 0 | 35.5 | 0 | 0
C=C(C)CNC(=S)N=Nc1c(O)[nH]c2ccc([N+](=O)[O-])cc12 | 0 | 0 | 0 | 0 | 0
CCOC(=O)c1cc(C(=O)OCC)c(=O)[nH]c1SCc1ccccc1 | 0 | 0 | 0 | 0 | 0
CCN(CC)CCN1C(=O)C(=O)/C(=C(/O)c2c(C)[nH]c(C(=O)OC)c2C)C1c1ccc(C)o1 (stereo not given) | 0 | 0 | 0 | 0 | 0
Cc1ccc(C(=O)Nc2cccc(NC(=O)c3cccs3)c2)c(C)c1 | 0 | 0 | 0 | 64 | 0
CCN(CC)CCC(=O)Nc1cccc2c1C(=O)c1ccccc1C2=O | 0 | 0 | 0 | 74.2 | 0
Cc1ccc(NC(=O)CN(C)S(=O)(=O)c2cccc3cccnc23)cc1F | 0 | 0 | 0 | 0 | 0
COc1ccccc1CCNC(=O)CSc1nnc2ccc(-c3ccncc3)nn12 | 0 | 0 | 0 | 39 | 0
CCOC(=O)C1CCCN(C(=O)C2c3ccccc3Oc3ccccc32)C1 (stereo not given) | 0 | 0 | 0 | 45 | 0
COc1ccc(-c2cn(-c3ccc(OC)cc3)c3[n+]2-c2ccccc2CC3)cc1 | 24.4 | 0 | 0 | 0 | 0
CC1CCN(C(=O)CSc2nnc3ccc(-c4cccnc4)nn23)CC1 | - | 0 | 0 | 35 | 0
Cc1cc(Br)ccc1OCC(=O)N(Cc1nc(-c2ccccc2)no1)C(C)C | 0 | 0 | 0 | 56.4 | 0
CCN(C(=O)CN1CCC(C(=O)OC)CC1)c1c(N)n(Cc2ccccc2)c(=O)[nH]c1=O | - | 0 | 0 | 0 | 0
Cc1cccc(NCCC(=O)c2ccc([N+](=O)[O-])cc2)c1C | 0 | 0 | 0 | 42 | 0
CC(C)(C)c1ccc(OCC(=O)Nc2ccncc2)c(Br)c1 | 0 | 0 | 46.6 | 0 | 0
CCCCC(CC)C(=O)Nc1ccc(C#N)cc1 (stereo not given) | 0 | 0 | 0 | 0 | 0
Cc1ccc(S(=O)(=O)Nc2cccc(C(=O)NCC(c3ccc(F)cc3)N3CCOCC3)c2)cc1 (stereo not given) | - | 0 | 0 | 36 | 0
SMILES | GPR7 antag | OX1R antag-1 | CHO parental Ca | OX1R antag-2 | GalR3 antag
CC(C)Oc1ccc(Br)cc1C(=O)N/N=C/c1c[nH]c2ccccc12 | 0 | 0 | 0 | 40.2 | 0
Cc1ccc(C(C)C)c(OCc2nn(CC(=O)c3ccc(Cl)cc3)c3[n+]2CCCCC3)c1 | 37.7 | 0 | 0 | 0 | 0
Cn1cc(CCOCc2ccc(Br)cc2)c2ccccc21 | - | - | - | - | 0
O=C(N/N=C\c1c(O)ccc2ccccc12)c1ccc(O)cc1 | 0 | 0 | 0 | 0 | 0
CCCCCCCCN1C(=O)[C@@H](CC(=O)NCCCN2CCCC2=O)C[C@@]2(C(=O)OC)C1=C[C@H](C1CCCC1)O[C@@H]2C | - | - | - | - | 0
O=C(c1ccc([N+](=O)[O-])o1)N1CCOCC1 | 0 | 0 | 0 | 0 | 0
Cc1ccccc1NC(=O)CCS(=O)(=O)c1cccc2nonc12 | 0 | 0 | 0 | 55 | 0
COc1ccc(NC(=O)CC2CC3CCC2C3)cc1S(=O)(=O)N1CCOCC1 (stereo not given) | - | 0 | 0 | 0 | 0
O=C(N[C@@H](Cc1cccnc1)C(=O)N1CCC[C@H]1C(=O)NCc1ccccc1)c1ccccc1 | - | - | - | - | 0
CC(C)CN1C(=O)c2ccc(C(=O)Nc3nccs3)cc2C1=O | 0 | 0 | 0 | 0 | 0
O=C(COc1ccccc1/C=C1\SC(=O)NC1=O)Nc1ccc(F)cc1 | 0 | 0 | 0 | 77 | 0
CCN(CC)C(=O)CN1C(=O)c2cccc3cccc(c23)C1=O | 0 | 0 | 0 | 69 | 0

Screening results as filed in PubChem BioAssay.
